Data taken from the EternaBench riboswitch data.

Test system: MS2 coat protein
Experiment: apparent Kd, MS2 coat protein; higher = weaker binding; RNA-MaP array; FMN 200 µM where present
In short: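 The titrant was SNAP-549-labelled MS2 coat protein, run from 0.7 or 1.5 nM in doubling steps to 3 µM. It was applied to designs transcribed by stalled E. coli RNA polymerase on Illumina sequencing-chip clusters, without ligand first and then with constant ligand, in 100 mM Tris-HCl pH 7.5, 80 mM KCl, 4 mM MgCl2, BSA, DTT, yeast tRNA and Tween-20. The apparent Kd is the median of filtered per-cluster binding-curve fits, with green signal normalised to red-channel RNA signal and control-cluster median Fmax.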

[1] = designed as: ON switch for flavin mononucleotide, no ligand
[2] = ligand present: flavin mononucleotide, designed as: ON switch for flavin mononucleotide
[3] = designed as: OFF switch for flavin mononucleotide, no ligand
[4] = ligand present: flavin mononucleotide, designed as: OFF switch for flavin mononucleotide

Sequence | apparent Kd [1] [nM] | apparent Kd [2] [nM] | apparent Kd [3] [nM] | apparent Kd [4] [nM]
UUGGCAACGUAGAAGGGUGACAUGAGGAUCACCCAUGUGCCGAUAUUUCUCGAGAUAUGUCGGCCACAGGAUAUACGUGCCAUC | 32.3 | 57.9 |  | 
GAGGUAUUCGUAGGAUAUCCGUCGCCACCGUGUGGAGAAGGACGAACAUGAGGAUCACCCAUGUAUCAUGGUGUGGACGCUGUC |  |  | 61.8 | 61.7
AGUCGGCGAGGAUAUACAUGAGGAUCACCCAUGUGAGAGAAUAAAGUGAGUUAGACAAGUAGAAGGCGCUGACA |  |  | 47.4 | 415
GUUUGACAUGAGGAUCACCCAUGUAAGGAUAUACGAGUAGCUGCUAGGUAGUUAGUAUGUAGAAGGUGCGUGUU |  |  | 65.7 | 62.6
GCGUCAGAAUUAAUUGUGACAUACAGAAGGCAAUAUUAAGGUUAAGACAUGAGGAUCACCCAUGUUGAGGAUAUGUAGUGACGC |  |  | 8.9 | 15.8
GCCUUACUGGUCAGGAUAUACAUUUGUUACUCUUUGUAGAAGGGACAUGAGGAUCACCCAUGUACAUUACAUUC |  |  | 20.8 | 27.2
GGUACUCAAAGAGUACUUGGUCGAACAUGAGGAUCACCCAUGUAGGAUAUGCGAAGCAAGAAGUAGCAGAAGGACAUGUGCAGC |  |  | 14.8 | 43.7
UACUUGUCAGGAUAUCUUACAUUUGCAUUAUAGCAACUCUUGGAGAAGGGACAUGAGGAUCACCCAUGUUUGGU |  |  | 70.8 | 317
UGUCGGAGCAGAGGAUAUUACAUGAGGAUCACCCAUGUAUGAACCAAUAGAUGGAAACAGCAAUGUAAGAAGGCUGCUCCGACA |  |  | 95.9 | 346
CGAGUUUUUGAGAAGGCAUAUUAUAAUAUUCCACAUGUUUACAUGAGGAUCACCCAUGUUUACUAUGAGGAUAUCAGAAUGUCG |  |  | 4.72 | 4.54
UGUCGGAGCAGAGGAUAUUACAUGAGGAUCACCCAUGUAAUAAGAUCAAGCUGGAAACAGCAAUGUAAGAAGGCUGCUCCGACA |  |  | 16.9 | 43.3
UUAUAAAGAGUGAGGAUAUGCUGGUCCAUGGAUCAGCAGAAGGCACAUGAGGAUCACCCAUGUAAAAUAAUAUU |  |  | 18.3 | 37.6
UAAUUGUGAGGAUAUUCGUAGUACACGGAGACGUGUAUUACGGAGAAGGCACAUGAGGAUCACCCAUGUUCCUU |  |  | 18.2 | 89.4
UUUUAGAGAGGAUAUACAUUUUUUUAUUUAUUUAUAAUAUUACAUGAGGAUCACCCAUGUAGAAGGCUCAUUUU |  |  | 28.8 | 22
GUCGGAAACGACAAACGUAGCAUACGAGAAGGCUGAUCCACGACAUGAGGAUCACCCAUGUAGUUAGAGGAUAUUGGAUGCUAC | 54.7 | 11.3 |  | 
UUCAUCAGUGAAGGAUAUCUAUGUCCAACAUGAGGAUCACCCAUGUUGAGGAUUACCUAUGUGUAGGAGAAGGUCAAUAUAACU | 6.79 | 6.1 |  | 
GGUGGCGUGAUAACGCUAGAUAUAACAUGAGGAUCACCCAUGUAGGAUAUCCCGCCGAGAGGGCGGGAGAAGGACAACCAAUGG |  |  | 40.9 | 34
GUUUCGUGAGGAUAUGUGGCUUCGAUCGUGCGAUCGAGGCUACAGAAGGCACAUGAGGAUCACCCAUGUUCCUC |  |  | 45.2 | 612
UAAAAGCUAGGAUAUACAUGAGGAUCACCCAUGUCACGGGUCCACUCAUCCUAUACGUGUAGAAGGAGCGACCC |  |  |  | 19.2

Sequence | apparent Kd [1] [nM] | apparent Kd [2] [nM] | apparent Kd [3] [nM] | apparent Kd [4] [nM]
CAAUUUAUAUCAGGAUAUACAAUACAAUGAUUAGUAGAAGGGAUUAAUACAUGAGGAUCACCCAUGUCAUGUGUCAUAAUAACC |  |  | 24.2 | 19.1
AAAUGCUGAGGAUAUACAUGAGGAUCACCCAUGUACUAAACUCGCAAGGGCAUCCGGUGUAGAAGGCAGCCUCA |  |  | 17.3 | 39.7
ACUGGUCGAGGAUAUACAUGAGGAUCACCCAUGUGAUUAGCAGUCCUCGGACUGCAAUGUAGAAGGCGACCAGU |  |  | 370 | 842
GCUUCACAUGAGGAUCACCCAUGUUUUCGGAGUCGAGGAUAUGGUCACUGUAAACAGUGGCCAGAAGGCGAGGAGC | 18.2 | 16.7 |  | 
AAAUUUAACGAAGGAUAUGCUGACAUGAGGAUCACCCAUGUGUGCUUUGUGUUGCUGAAACGGGAGCAGAAGGUCGUAUACAUA |  |  | 82.5 | 82.5
UAUAUUUAUGUAGGAUAUGGUAUAUAAAAUAUACCAGAAGGACAUGAGGAUCACCCAUGUAUGAAAUUCCAUAAUUGCCGUGUA |  |  | 12.7 | 14.8
GCCAUCGCAUGAGGAUAUGGCACCGUUUCGGUGCCAGAAGGCAUGUCAAAUGACAUGAGGAUCACCCAUGUAGUUAAGGUGGCA | 225 | 14.9 |  | 
UGUGUCUGUAGAGGAUAUCCGAGCGUUCGGCGAGGAGAAGGCUGCAACACAUGAGGAUCACCCAUGUAGGUUGUGUCUCCCUAC |  |  | 10.9 | 32.2
GUCGUGUUAGGAUAUGGCAACGGCUACGAAAGUAGUUGUUGUUAGAAGGAACAUGAGGAUCACCCAUGUAUGAC |  |  | 38 | 101
GUCGGAAACGACAAAAGUAGCAUACGAGAAGGUUGAUCCAAGACAUGAGGAUCACCCAUGUAGUUAGAGGAUAUUGGAUGCUAC | 163 | 116 |  | 
UGAUUUCAUGUAGGAUAUGCUUGGCGAAGCUACGCAGAAGGACAUGAGGAUCACCCAUGUUUUAGCGUCUGAGUAUAGAUUCUA |  |  | 30.6 | 187
ACUAGGCGAGGAUAUACAUGCUUAACACAGCGAAAGCUGUGACAUGAGGAUCACCCAUGUAGAAGGCGCAAAUA |  |  | 54.1 | 365
GGUUGUCAUCGUCGUCCUUUCGUUACAUGAGGAUCACCCAUGUAGGAUAUGCUGCAUUCGAUGUGGCAGAAGGGCAUGUGUGUU |  |  | 18.1 | 31.6
GUUCUGCUAGGAUAUGCAUCAACGGGAUAGCCUACGCGGAAACAUGAGGAUCACCCAUGUAGAAGGAGCUGAAC |  |  | 30.3 | 30.6
AGAACGUCAGGAUAUCCAACAACAAGUAAAUAGAGAAGAAGGGAGAAGGGACAUGAGGAUCACCCAUGUAAGAA |  |  | 51.4 | 45.9
GCACUGGAUGUAGGAUAUCAGGACGAUAAGUCCUGAGAAGGACAUGAGGAUCACCCAUGUAAAACCUCCCAGUGCUAUAAUAUA |  |  | 17.1 | 19.7
GUAUGUAACAAGGAUAUGCCCUCGAUACGAUUUGCAGAAGGUGUUACAUGAGGAUCACCCAUGUGGCCUUGCAU |  |  | 19.4 | 74.9
UGAUAGGACACAGGAUAUACGUCCUAGAGAUACUAGGAAAGUUUCCUCACAUGAGGAUCACCCAUGUAGAAGGGUGUCCUAUCU |  |  | 9.93 | 222
AAUAAACACACAGGAUAUAGCAUCGUCGUUGCGAACUUAGCGACGACGAUGCUAGAAGGGUGAACACAUGAGGAUCACCCAUGU |  | 38.4 |  | 

Sequence | apparent Kd [1] [nM] | apparent Kd [2] [nM] | apparent Kd [3] [nM] | apparent Kd [4] [nM]
GAUAAACAUGAGGAUCACCCAUGUGAGGAUAUGCGUACGUUGUCCGUAGGCGACGUGCGCAGAAGGCGCAAGGU |  |  | 99.4 | 216
UUUUAUAGAACAGGAUAUGUGGGCGGGUCCGACGGGAUCCACCACAUGAGGAUCACCCAUGUGACACAGAAGGGUUCCAGAAAC | 474 | 24.2 |  | 
GGGUACAUCGGAGGAUAUCGUGUAAAUACAUGAGGAUCACCCAUGUCGAUGGAGACAUCGGAGAUUGAGAAGGCCGAUGUACCG | 123 | 8.12 |  | 
UAUUAAUGCAAGGAUAUGCUAUUAAUUUUUUUUGCAGAAGGUGCAACAUGAGGAUCACCCAUGUUUGAGGGUAU |  |  | 66.8 | 67.8
GGAUAGGACAAAGGAUAUACGUGCUAGAGAUACUAGCAAAAUUUCCUCACAUGAGGAUCACCCAUGUAGAAGGCUGUCCUAUCG |  |  | 6.93 | 14.7
UUAAUGUGAGGAUAUCAGGUGUGCUAGCGUACUGGUACAUCUGAGAAGGCACAUGAGGAUCACCCAUGUUCUUC |  |  | 37 | 135
CGCACUUAUAGAGGAUAUGUUAAACAUGAGGAUCACCCAUGUGAUUUAGUAUCAAUAUUAGUGAAACAGAAGGCUAUUAGUGCG |  |  | 13.3 | 12.9
CUUUAGUGAGGAUAUCUGGCUUCGAUCGUGAGAUCGAGGCUAGAGAAGGCACAUGAGGAUCACCCAUGUUCCUC |  |  | 40.1 | 439
ACAACCAGAGGAUAUGCGCAUAGAUCAGACUUUGUUUCUGAACAUGAGGAUCACCCAUGUAGAAGGCUGUAACA |  |  | 34.9 | 33.9
CUGGUUCUCGUAGGAUAUGUAGGAUAUGCCUACAUGAGGAUCACCCAUGUUCGCAUGGCAGAAGGACAGAAGGACGAUCACCAG | 55.6 | 15.4 |  | 
AAAUAAAUGACUAAGGAUAUAUCAGAGAAAACAUGAGGAUCACCCAUGUAAUAAUAAAAAGGGUGAUAGAAGGUAGUCAACAAACA | 222 | 44.5 |  | 
GACUUGUCAGGAUAUCUUACAUAAACAUCGUAGUUACAAUUGGAGAAGGGACAUGAGGAUCACCCAUGUUUGCG |  |  | 25.1 | 29.3
AUCAGCUCGUCAGGAUAUACGUCACUGCGUCAGCAGUGUGGUUAGAUCACAUGAGGAUCACCCAUGUAGAAGGGACGAGCUGAU |  |  | 23.4 | 458
AUUAACUACAUAGGAUAUUGAUACAUGAGGAUCACCCAUGUCACCCAUUUAUAUAUUAAUAUUGACAAGAAGGAUGUGGUUACA | 13.1 | 6.13 |  | 
UGGAUCAAUACAGGAUAUGGUGACGCACAUGAGGAUCACCCAUGUCCGCAGCGUGCUAAGCACGCCCAGAAGGGUAUUAAUUCG | 885 | 90 |  | 
AAAUCUGCUGAGGAUAUGAUGACUGAGAGGUCAUCAGAAGGCGGUACAUGAGGAUCACCCAUGUCUAUGGGCAA |  |  | 310 | 659
GUCAGCUCGUGAGGAUAUACAACACUGCUUAGGCAGUGUAUUAAGAUCACAUGAGGAUCACCCAUGUAGAAGGCACGAGCUGAU |  |  | 13.6 | 222
ACGCCCUGAGGAUAUCUUAUCCCGUACAUGAGGAUCACCCAUGUUUUCCUCCGGGCUCCGAGAGAAGGCAGGCCCA |  |  | 42.2 | 75.9
